Measured values collected from several papers.
Protocols differ between the studies behind these lines. pIC50: −log10 of the molar value.
CYP3A4: Cytochrome P450 3A4 (CYP3A4, Homo sapiens, UniProt P08684)
CYP1A2: Cytochrome P450 1A2 (CYP1A2, Homo sapiens, UniProt P05177)
SLCO1B1: Solute carrier organic anion transporter family member 1B1 (SLCO1B1, Homo sapiens, UniProt Q9Y6L6)

| Structure (SMILES) | target | assay | test system | conditions | measurement | result |
| --- | --- | --- | --- | --- | --- | --- |
| CC(C)(C)OC(=O)NCCCCCC(=O)NCc1cccnc1 | CYP3A4 | thermal stability | – | – | ΔTm | -0.2 °C |
| Nc1ccc(S(=O)(=O)Nc2ccnn2-c2ccccc2)cc1 | CYP1A2 | enzyme activity, inhibitor | human, liver microsomes | 10 µM | inhibition | -9% |
| C[C@H]1C[C@H]2[C@@H]3CCC4=CC(=O)C=C[C@]4(C)[C@@]3(Cl)[C@@H](O)C[C@]2(C)[C@@]1(O)C(=O)CO | SLCO1B1 | transporter uptake, inhibitor | – | – | pIC50 | 5.17 |
| CN(C(=O)n1cnc(-c2ccc[n+]([O-])c2)c1)C1CCCCC1 | SLCO1B1 | transporter uptake, inhibitor | HEK293 | 10 µg/mL | inhibition | ~20% |
| COC(=O)C1CCN(C(=O)c2cccc(NCc3cnc4nc(N)nc(N)c4n3)c2)CC1 | CYP3A4 | enzyme activity, inhibitor, luciferase | – | 10 µM | inhibition | -19.5% |
| C=CC(=O)Nc1cc(Nc2nccc(Nc3cc(Cl)c(F)cc3C(C)(C)O)n2)c(OC)cc1N1CC[C@@H](N(C)C)C1 | CYP3A4 | enzyme activity, inhibitor | human, liver microsomes | – | pIC50 | 4.74 |
| CC(C)(C)OC(=O)N[C@H](CSCCC(=O)NCc1cccnc1)Cc1ccccc1 | CYP3A4 | thermal stability | – | – | ΔTm | -1 °C |
| NC(=O)C1CCN(C(=O)c2ccc(NCc3cnc4nc(N)nc(N)c4n3)cc2)CC1 | CYP3A4 | enzyme activity, inhibitor, luciferase | – | 10 µM | inhibition | -4.54% |
| CN(CCC(=O)O)C(=O)c1ccc2c(c1)CC[C@@H]1[C@@H]2CC[C@]2(C)C(c3cncc(F)c3)=CC[C@@H]12 | SLCO1B1 | transporter uptake, inhibitor | – | – | pIC50 | 5.51 |
| O=C(Nc1c2c(cc3c1CCC3)CCC2)NS(=O)(=O)/C=C/c1nccs1 | CYP1A2 | enzyme activity, inhibitor | human, liver microsomes | 2 µM, pH 7.4 | inhibition | 14.6% |
| CCCOC(=O)C1CCN(C(=O)c2ccc(N(C)Cc3cnc4nc(N)nc(N)c4n3)cc2)CC1 | CYP3A4 | enzyme activity, inhibitor, luciferase | – | 10 µM | inhibition | -10.1% |
